Screening data (PubChem)
rRNA inh HTS: inhibitors of bacterial rRNA selective over humanized ribosomes. actives 1.6% (n = 350,000). AID 720706. GFP signal change (wild-type ribosome), % (no concentration beside the values). E. coli WT GFP vs humanized-ribosome RFP mutants, fluorescence, 24 h; active compounds read low; DMSO median 0, no signal -100;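 active = significant combined selectivity score with lowered wild-type GFP, culture density cut under 30%, mutant RFP and density less affected; inactive = any of these conditions unmet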
E-selectin induc: induces E-selectin expression in human endothelial cells. P16581. HUVEC E-selectin immunofluorescence imaging; normalized: neutral wells 0, TNF-alpha wells 100. activation, % at 7.58 µM. actives 0.37% (n = 260,000). AID 686992;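 active = mean E-selectin-positive cell signal at least 10% of the positive control, reached in at least 60% of replicates, without over 20% cell loss; inconclusive = no rule given, readout overlaps actives, possibly toxicity-flagged; inactive = the rest, including those meeting only one limit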
Target sequence (P16581 whole entry, looked up): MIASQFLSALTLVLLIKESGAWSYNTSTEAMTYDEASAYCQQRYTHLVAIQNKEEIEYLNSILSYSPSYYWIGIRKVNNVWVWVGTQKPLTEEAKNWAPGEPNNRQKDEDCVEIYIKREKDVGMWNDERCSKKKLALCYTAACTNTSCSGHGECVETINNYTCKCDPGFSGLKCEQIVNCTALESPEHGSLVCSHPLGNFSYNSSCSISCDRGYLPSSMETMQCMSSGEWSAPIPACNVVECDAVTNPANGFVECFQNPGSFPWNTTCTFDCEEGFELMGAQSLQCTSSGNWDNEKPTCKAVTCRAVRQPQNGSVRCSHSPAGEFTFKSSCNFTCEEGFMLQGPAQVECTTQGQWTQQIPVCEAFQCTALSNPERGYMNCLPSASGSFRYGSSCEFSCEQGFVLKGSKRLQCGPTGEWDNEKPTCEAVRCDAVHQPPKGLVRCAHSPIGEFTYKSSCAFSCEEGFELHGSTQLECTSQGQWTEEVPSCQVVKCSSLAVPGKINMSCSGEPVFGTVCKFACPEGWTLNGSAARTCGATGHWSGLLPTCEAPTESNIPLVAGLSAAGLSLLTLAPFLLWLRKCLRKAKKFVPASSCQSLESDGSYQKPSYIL
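Test system – human umbilical vein endothelial cells (HUVEC), E-selectin induction · Input – 3,000 HUVEC seeded per well · Buffer or medium – EGM-2, gelatin · Compound dosing – single-point compound dose · Detection – immunofluorescence imaging · Measure – percent E-selectin-positive cells · Controls – TNF-alpha high, DMSO low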
Cneo AK release: causes C. neoformans cell lysis | adenylate kinase release luminescence, 4 h; normalised: neutral wells 0, clomiphene wells 100 | lysis activity, % at 15 µM | actives 0.2% (n = 360,000);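 active = mean lysis activity across replicates of at least 80%, whatever share of replicates individually reach that level; inactive = mean lysis activity below 80%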
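read-out = cell lysis signal | test system = log-phase Cryptococcus neoformans yeast cells | input = cells at 5 × 10^6 per mL | medium = fresh YPD growth medium | signal = luminescent adenylate kinase detection reagent | timing = 4 h at 37 °C static, read 1 h later | dosing = single dose | controls = Clomiphene as positive lysis control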
miR122 inh: blocks miR-122 activity in Huh7 sensor cells | Huh7 miR-122 Renilla luciferase sensor, 48 h; neutral wells = 0, positive control = 100 | activation (reporter increase), % at 12.5 µM | actives 0.3% (n = 340,000) | AID 602342;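 active = mean replicate activation score at least 90 and every replicate individually at or above 90; inconclusive = only one of the two criteria met; inactive = neither criterion met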;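 also: higher luciferase means less miR-122 activity so hits act as miR-122 inhibitors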
DENV2 CPE rescue: DENV2-induced cell death inhibition. DENV2-infected cells, cytopathic effect rescue, plate reader. CPE inhibition, % at 9.99 µM. actives 1.7% (n = 350,000). AID 651640; in the data active = CPE inhibition above about 20%, passing the limit was not always enough; inconclusive = no clear call, values can overlap the other calls; tested in BHK-21 cells
Numbers stand for hits. This is a sample that favours compounds with a hit; in the whole collection about 3.1% have one here.

For Cc1[nH]c2ccccc2c1C(=O)CSc1nccc(=O)[nH]1 the results were rRNA inh HTS inactive and E-selectin induc inactive.
COCC#Cc1ccc2c(c1)O[C@H](CN(C)S(=O)(=O)c1ccc(OC)cc1)[C@@H](C)CN([C@H](C)CO)S2(=O)=O was read as rRNA inh HTS inactive, E-selectin induc inactive, Cneo AK release inactive, miR122 inh inactive and DENV2 CPE rescue inconclusive.
Screening O=C(NCc1ccco1)c1ccc(COc2ccccc2Cl)cc1 returned Cneo AK release inactive and miR122 inh inactive.
COCC#Cc1cnc2c(c1)C(=O)N([C@H](C)CO)C[C@H](C)[C@H](CN(C)S(C)(=O)=O)O2 was read as rRNA inh HTS inactive, E-selectin induc inactive, Cneo AK release inactive, miR122 inh inactive and DENV2 CPE rescue inactive.
CC(C)NC(=O)N(C)C[C@@H]1Oc2c(NS(C)(=O)=O)cccc2C(=O)N(C)C[C@H]1C was read as rRNA inh HTS inactive.
`COc1ccc2c3c([nH]c2c1)[C@H](CO)N(Cc1ccccc1F)CC31CCN(CC2CC2)CC1` gave rRNA inh HTS inactive, E-selectin induc inactive and DENV2 CPE rescue inactive.
For COCCNC(=O)C[C@H]1CC[C@@H]2[C@H](COC[C@H](O)CN2S(=O)(=O)c2ccccc2C)O1 the results were rRNA inh HTS inactive, E-selectin induc inactive, Cneo AK release 103, miR122 inh inactive and DENV2 CPE rescue inactive.
For O=C1C(=C2CCc3ccccc32)Cc2ccccc21 the results were rRNA inh HTS inactive, E-selectin induc inactive, Cneo AK release inactive, miR122 inh inactive and DENV2 CPE rescue inactive.
C[C@@H]1CN([C@@H](C)CO)C(=O)c2cc(-c3ccccc3)cnc2O[C@H]1CN(C)C(=O)c1ccccn1 was read as rRNA inh HTS inactive, E-selectin induc inactive, Cneo AK release inactive, miR122 inh inactive and DENV2 CPE rescue inactive.
COc1ccc(C(=O)Nc2ccccc2NC(=O)c2ccc(OC)cc2)cc1 was read as Cneo AK release inactive, miR122 inh inactive and DENV2 CPE rescue inactive.
`CCOC(=O)C1=C(COC(=O)Cc2ccccc2[N+](=O)[O-])NC(=O)NC1C` (stereo not drawn) gave E-selectin induc inactive, Cneo AK release inactive, miR122 inh inactive and DENV2 CPE rescue 38.1.
For CC(C)c1ccc2oc(=O)cc(CN3CCCCC3)c2c1 the results were rRNA inh HTS -21, Cneo AK release inactive, miR122 inh inactive and DENV2 CPE rescue inactive.
For COc1ccc(S(=O)(=O)N(C)C[C@H]2OCCCC[C@H](C)Oc3ccc(NS(=O)(=O)c4ccc(Cl)cc4)cc3C(=O)N([C@H](C)CO)C[C@H]2C)cc1 the results were rRNA inh HTS inactive, E-selectin induc inactive and DENV2 CPE rescue 20.9.
For O=C1NC[C@H](CCCCN2CCN(CCC3CCCCC3)C(=O)C2=O)N(CCC2CCCCC2)C1=O the results were rRNA inh HTS inactive, E-selectin induc inactive and DENV2 CPE rescue inactive.
`COc1ccc(C#Cc2cnc3c(c2)C(=O)N([C@H](C)CO)C[C@@H](C)[C@H](CN(C)C(=O)CC2CC2)O3)cc1` gave rRNA inh HTS inactive, E-selectin induc inactive, Cneo AK release inactive, miR122 inh inactive and DENV2 CPE rescue inactive.
CSc1ccccc1NC(=O)CSc1n[nH]c(C)c1[N+](=O)[O-] was read as rRNA inh HTS -30, E-selectin induc inactive, miR122 inh inactive and DENV2 CPE rescue inactive.
Screening Cc1noc(C)c1NC(=O)Nc1ccc2c(c1)CC(=O)N([C@H](C)CO)C[C@@H](C)[C@@H](CN(C)C(=O)Nc1ccc(F)cc1)O2 returned rRNA inh HTS inactive, E-selectin induc inactive, Cneo AK release inactive, miR122 inh inactive and DENV2 CPE rescue inconclusive.
For CC(=O)N1CCN(c2cc(N3CCCC3)c(F)cc2[N+](=O)[O-])CC1 the results were rRNA inh HTS -19, E-selectin induc inactive, Cneo AK release inactive and miR122 inh inactive.
For COc1ccc(-c2csc(NC(=O)Cc3cc(OC)c(OC)c(OC)c3)n2)cc1OC the results were rRNA inh HTS inactive, E-selectin induc inactive, Cneo AK release inactive and DENV2 CPE rescue inactive.
Screening O=C(C[C@@H]1C[C@@H]2c3cc(NC(=O)NC4CCCC4)ccc3O[C@@H]2[C@H](CO)O1)NCc1cc(F)ccc1F returned rRNA inh HTS inactive.
`COCCNC(=O)C[C@@H]1CC[C@@H]2[C@H](COC[C@H](O)CN2S(=O)(=O)c2ccccc2F)O1` gave rRNA inh HTS inactive, E-selectin induc inactive, Cneo AK release inactive, miR122 inh inactive and DENV2 CPE rescue inactive.
Screening CC(C)c1nc2oc3c(NCC4CCCO4)ncnc3c2c2c1COC(C)(C)C2 (stereo not drawn) returned Cneo AK release inactive and miR122 inh 194.
Screening CO[C@@H]1CN(C)C(=O)c2ccc(NC(=O)c3ccccc3)cc2OC[C@H](C)N(C(=O)CN(C)C)C[C@@H]1C returned rRNA inh HTS inactive, E-selectin induc inactive, Cneo AK release inactive, miR122 inh inactive and DENV2 CPE rescue 34.
For COc1ccccc1NC(=O)N1C[C@H]2[C@@H](c3ccccc31)[C@H](CO)N2C(C)=O the results were rRNA inh HTS inactive, E-selectin induc inactive, Cneo AK release inactive, miR122 inh inactive and DENV2 CPE rescue 20.
`CCOP(=O)(OCC)c1ccc2c(c1)C(=O)c1ccccc1CC2` gave rRNA inh HTS inactive, E-selectin induc inactive, Cneo AK release inactive, miR122 inh inactive and DENV2 CPE rescue 46.
Screening C[C@@H]1CN([C@@H](C)CO)C(=O)c2cc(NS(=O)(=O)c3ccccc3)ccc2O[C@H]1CN(C)C(=O)Nc1cccc2ccccc12 returned rRNA inh HTS inactive, E-selectin induc inactive, Cneo AK release inactive, miR122 inh inactive and DENV2 CPE rescue 27.
Screening C[C@@H]1CN([C@H](C)CO)C(=O)c2cccc(N(C)C)c2O[C@@H]1CN(C)C(=O)Nc1ccc2c(c1)OCO2 returned rRNA inh HTS inactive, E-selectin induc inactive, Cneo AK release inactive, miR122 inh inactive and DENV2 CPE rescue 27.
